Reference: ChEMBL document CHEMBL1275556, “High prevalence of plasmid-mediated quinolone resistance genes qnr and aac(6')-Ib-cr in clinical isolates of Enterobacteriaceae from nine teaching hospitals in China” (2008)
Values after ≈ are worked out from the molar mass of the structure shown.

Key:
Citrobacter freundii [1] = assay: Antimicrobial activity against aac(6')-Ib-cr-positive Citrobacter freundii PU55 harboring GyrA T83I, ParC S80I mutant, wild-type GyrB, qnrA genes by agar dilution method in presence of clavulanic acid; type: functional
Outline: (§1)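 MICs were determined by the CLSI agar dilution method (M7-A7) and interpreted against CLSI M100-S17 breakpoints.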

Citrobacter freundii [2] = assay: Antimicrobial activity against aac(6')-Ib-cr-positive Citrobacter freundii PU55T harboring wild-type GyrA, ParC, GyrB and qnrA genes by agar dilution method
Citrobacter freundii [3] = assay: Antimicrobial activity against aac(6')-Ib-cr-positive Citrobacter freundii PU55T harboring wild-type GyrA, ParC, GyrB and qnrA genes by agar dilution method in presence of clavulanic acid; type: functional
Outline: (§2)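 Transconjugants came from conjugation of qnr and/or aac(6')-Ib-cr-carrying donors with azide-resistant E. coli J53. […] MICs were determined by CLSI agar dilution (M7-A7) and interpreted by M100-S17.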

Enterobacter cloacae [4] = assay: Antimicrobial activity against aac(6')-Ib-cr-negative Enterobacter cloacae SH39 harboring GyrA S83I, ParC S80I mutant, wild-type GyrB and qnrA genes by agar dilution method; type: functional
Klebsiella pneumoniae [5] = assay: Antimicrobial activity against aac(6')-Ib-cr-negative Klebsiella pneumoniae SY22T harboring qnrS gene by agar dilution method in presence of clavulanic acid; type: functional; outline: as §2
Citrobacter freundii [6] = assay: Antimicrobial activity against aac(6')-Ib-cr-positive Citrobacter freundii TJ15T harboring wild-type GyrA, ParC, GyrB genes by agar dilution method in presence of clavulanic acid; type: functional; outline: as §1
Enterobacter cloacae [7] = assay: Antimicrobial activity against aac(6')-Ib-cr-negative Enterobacter cloacae WH42 harboring wild-type GyrA, ParC, GyrB and qnrA genes by agar dilution method; type: functional
Klebsiella pneumoniae [8] = assay: Antimicrobial activity against aac(6')-Ib-cr-positive Klebsiella pneumoniae WH99 harboring wild-type GyrA, ParC, GyrB and qnrB genes by agar dilution method; type: functional
Outline: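 MICs were determined on clinical isolates by CLSI agar dilution (M7-A7) and interpreted against CLSI M100-S17 breakpoints.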

Klebsiella pneumoniae [9] = assay: Antimicrobial activity against aac(6')-Ib-cr-positive Klebsiella pneumoniae WH99T harboring qnrB gene by agar dilution method; type: functional
Outline: (§3)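 Transconjugants were made by conjugating a qnr/aac(6')-Ib-cr donor with azide-resistant E. coli J53. Selection used Trypticase soy agar with sodium azide 150 µg/ml and sulfamethoxazole 180 µg/ml. […] MICs were read by CLSI agar dilution (M7-A7) and interpreted per M100-S17.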

Escherichia coli [10] = assay: Antimicrobial activity against Escherichia coli J53 harboring wild-type GyrA, ParC, GyrB genes by agar dilution method
Escherichia coli [11] = assay: Antimicrobial activity against aac(6')-Ib-cr-positive Escherichia coli FJ3 harboring GyrA S83L, ParC S80R mutant, wild-type GyrB and qnrB genes by agar dilution method in presence of clavulanic acid; type: functional
Outline: (§4)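 MICs were determined by CLSI agar dilution (M7-A7) and interpreted by CLSI M100-S17 breakpoints. The curator's line names the β-lactamase inhibitor added.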

Enterobacter cloacae [12] = assay: Antimicrobial activity against aac(6')-Ib-cr-positive Enterobacter cloacae FJ63T harboring qnrS gene by agar dilution method in presence of clavulanic acid; type: functional; outline: as §2
Klebsiella pneumoniae [13] = assay: Antimicrobial activity against aac(6')-Ib-cr-positive Klebsiella pneumoniae GZ40 harboring GyrA S83I, ParC S80I mutant, wild-type GyrB and qnrB genes by agar dilution method in presence of clavulanic acid; type: functional
Outline: (§5)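 MICs measured by CLSI agar dilution (M7-A7) and interpreted against CLSI M100-S17 breakpoints. Strains were clinical Enterobacteriaceae isolates or the azide-resistant E. coli J53 recipient.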

Klebsiella pneumoniae [14] = assay: Antimicrobial activity against aac(6')-Ib-cr-positive Klebsiella pneumoniae JN132T harboring qnrB gene by agar dilution method; type: functional; outline: as §3
Citrobacter freundii [15] = assay: Antimicrobial activity against aac(6')-Ib-cr-negative Citrobacter freundii JN64 harboring GyrA T83I, wild-type ParC, GyrB and qnrA genes by agar dilution method in presence of clavulanic acid; type: functional; outline: as §1
Citrobacter freundii [16] = assay: Antimicrobial activity against aac(6')-Ib-cr-negative Citrobacter freundii JN64T harboring qnrA gene by agar dilution method; type: functional; outline: as §1
Escherichia coli [17] = assay: Antimicrobial activity against aac(6')-Ib-cr-negative Escherichia coli PU12T harboring wild-type GyrA, GyrB, ParC and qnrS genes by agar dilution method in presence of Tazobactam; type: functional
Outline: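 Transconjugants came from conjugation of qnr and/or aac(6')-Ib-cr donors into azide-resistant E. coli J53. […] MICs were measured by CLSI agar dilution (M7-A7) and interpreted per M100-S17.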

Citrobacter freundii [18] = assay: Antimicrobial activity against aac(6')-Ib-cr-positive Citrobacter freundii PU55T harboring wild-type GyrA, ParC, GyrB and qnrA genes by agar dilution method in presence of Tazobactam; type: functional; outline: as §1
Enterobacter cloacae [19] = assay: Antimicrobial activity against aac(6')-Ib-cr-negative Enterobacter cloacae SH39T harboring qnrA gene by agar dilution method in presence of Tazobactam; type: functional; outline: as §1
Klebsiella pneumoniae [20] = assay: Antimicrobial activity against aac(6')-Ib-cr-negative Klebsiella pneumoniae SY22T harboring qnrS gene by agar dilution method in presence of Tazobactam; type: functional; outline: as §1
Klebsiella pneumoniae [21] = assay: Antimicrobial activity against aac(6')-Ib-cr-positive Klebsiella pneumoniae GZ40 harboring GyrA S83I, ParC S80I mutant, wild-type GyrB and qnrB genes by agar dilution method in presence of Tazobactam; type: functional; outline: as §1
Enterobacter cloacae [22] = assay: Antimicrobial activity against aac(6')-Ib-cr-negative Enterobacter cloacae GZ51 harboring qnrA gene by agar dilution method in presence of Tazobactam; type: functional; outline: as §1
Enterobacter cloacae [23] = assay: Antimicrobial activity against aac(6')-Ib-cr-negative Enterobacter cloacae GZ51T harboring qnrA gene by agar dilution method in presence of Tazobactam; type: functional; outline: as §1
Citrobacter freundii [24] = assay: Antimicrobial activity against aac(6')-Ib-cr-positive Citrobacter freundii JN1 harboring GyrA T83I, ParC S80I mutant, wild-type GyrB and qnrA genes by agar dilution method in presence of Tazobactam; type: functional; outline: as §4
Klebsiella pneumoniae [25] = assay: Antimicrobial activity against aac(6')-Ib-cr-positive Klebsiella pneumoniae JN132 harboring GyrA S83I, ParC S80I mutant, wild-type GyrB and qnrB genes by agar dilution method in presence of Tazobactam; type: functional; outline: as §5
Klebsiella pneumoniae [26] = assay: Antimicrobial activity against aac(6')-Ib-cr-positive Klebsiella pneumoniae JN41 harboring GyrA S83I, ParC S80I mutant, wild-type GyrB and qnrB genes by agar dilution method in presence of Tazobactam; type: functional; outline: as §5
Citrobacter freundii [27] = assay: Antimicrobial activity against aac(6')-Ib-cr-negative Citrobacter freundii JN64T harboring qnrA gene by agar dilution method in presence of Tazobactam; type: functional; outline: as §1

SMILES: CO/N=C(\C(=O)N[C@@H]1C(=O)N2C(C(=O)O)=C(COC(C)=O)CS[C@H]12)c1csc(N)n1 [CEFOTAXIME]
- MIC (Citrobacter freundii [1]): 256 µg/mL
- MIC (Citrobacter freundii [2]): 0.064 µg/mL (≈ 0.141 µM)
- MIC (Citrobacter freundii [3]): 0.032 µg/mL
- MIC (Enterobacter cloacae [4]): 4 µg/mL (≈ 8.78 µM)
- MIC (Klebsiella pneumoniae [5]): 0.032 µg/mL
- MIC (Citrobacter freundii [6]): 0.125 µg/mL
- MIC (Enterobacter cloacae [7]): 256 µg/mL (≈ 562 µM)
- MIC (Klebsiella pneumoniae [8]): 32 µg/mL (≈ 70.3 µM)
- MIC (Klebsiella pneumoniae [9]): 16 µg/mL (≈ 35.1 µM)
- MIC (Escherichia coli [10]): 0.032 µg/mL (≈ 0.0703 µM)
- MIC (Escherichia coli [11]): 0.032 µg/mL
- MIC (Enterobacter cloacae [12]): 0.032 µg/mL
- MIC (Klebsiella pneumoniae [13]): 0.5 µg/mL
- MIC (Klebsiella pneumoniae [14]): 32 µg/mL (≈ 70.3 µM)
- MIC (Citrobacter freundii [15]): 128 µg/mL
- MIC (Citrobacter freundii [16]): 16 µg/mL (≈ 35.1 µM)

SMILES: CCN1CCN(C(=O)N[C@@H](C(=O)N[C@@H]2C(=O)N3[C@@H]2SC(C)(C)[C@@H]3C(=O)O)c2ccccc2)C(=O)C1=O [PIPERACILLIN]
- MIC (Escherichia coli [17]): 1 µg/mL
- MIC (Citrobacter freundii [18]): 4 µg/mL
- MIC (Enterobacter cloacae [19]): 1 µg/mL
- MIC (Klebsiella pneumoniae [20]): 1 µg/mL
- MIC (Klebsiella pneumoniae [21]): > 256 µg/mL
- MIC (Enterobacter cloacae [22]): 2 µg/mL
- MIC (Enterobacter cloacae [23]): 2 µg/mL
- MIC (Citrobacter freundii [24]): 16 µg/mL
- MIC (Klebsiella pneumoniae [25]): 4 µg/mL
- MIC (Klebsiella pneumoniae [26]): 4 µg/mL
- MIC (Citrobacter freundii [27]): 4 µg/mL
